# Assay results taken from PubChem BioAssay AID638 (SRMLSC, 2007).
# The campaign covered roughly 1,300 compounds. About 65 (5%) were called active.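 Rule for the calls: active = growth inhibition reaching a set limit at one or more tested doses; inactive = the rest.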 Not all results are given here. Potency and affinity values are given separately.
# Experiment: wild-type E. coli BW25113 antibacterial activity – OD615, dose response (AID 638)
# Conditions: at 100 µM (top of the series) unless noted
# Summary of the method: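 Assay system: E. coli BW25113 wild type. Doses: compound concentration series. Timing: 20 h compound exposure, 37 °C. Technique: OD615 absorbance. Medium: LB broth containing kanamycin at 50 µg/mL. Benchmarks: chloramphenicol at 30 µM final as inhibition control. Measure: IC50 from 4-parameter logistic, bounds fixed 0–100%.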
row,Structure (SMILES),growth inhibition
1,Cn1c(=O)c(C(=S)NC(=O)C2CC2)c(N)n(Cc2ccccc2)c1=O,-3.57% (inactive)
2,Cc1cccc(Nc2nc(-c3ccccn3)cs2)n1,4.37% (inactive)
3,Cc1cccnc1NC(=O)c1c(O)c2cccc3c2n(c1=O)CCC3,0.91% (inactive)
4,COc1ccc(-c2cc3nc4c(c(N5CCC6(CC5)OCCO6)n3n2)CCCC4)cc1,0.64% (inactive)
5,CCc1c(O)nc(SCC(=O)Nc2ccc(C)cc2)n(C2CCCCC2)c1=O,-10.1% (inactive)
6,CC1=CCC(COC(=O)Nc2ccccc2)CC1 (configuration not stated),10.3% (inactive)
7,Cc1cc(N2CCC(C)CC2)nc(-n2nc(C)cc2C)n1,-4.79% (inactive)
8,CC(=Nc1ccc(O)cc1)c1sc2ccccc2c1O,-1.71% (inactive)
9,c1csc(-c2nc3nc4ccccc4nc3n2Cc2ccc3c(c2)OCO3)c1,-7.29% (inactive)
10,CCn1c(=O)c(C(=O)Nn2c(C)nc3ccccc3c2=O)c(O)c2ccccc21,2.63% (inactive)
11,CCn1c(C(=O)N2CCC(Cc3ccccc3)CC2)cc2sccc21,-18.6% (inactive)
12,Cc1ccc(-c2nnc3sc(CCc4ccccc4)nn23)cc1,9.95% (inactive)
13,CCN(CC)S(=O)(=O)c1ccc2[nH]cc(C(=O)NCCC3=CCCCC3)c(=O)c2c1,-6.85% (inactive)
14,COC(=O)c1ccsc1NC(=O)CN1CCN(c2ccc(F)cc2)CC1,-9.19% (inactive)
15,Cc1nn(-c2ccccc2)c(C)c1C(=O)Nc1nnc(-c2ccco2)o1,9.7% (inactive)
16,Cc1ccc(Cl)cc1N1CCN(C(=O)c2ccc(NS(=O)(=O)c3c(C)noc3C)cc2)CC1,-7.75% (inactive)
17,COC(=O)c1c(NC(=O)CCc2ccc(C)o2)sc(C)c1C,3.59% (inactive)
18,CSCCOC(=O)C1=C(C)NC(=O)CC1c1ccccc1Cl (configuration not stated),3.74% (inactive)
19,Clc1ccc(C2=Nn3c(nnc3-c3n[nH]c4c3CCC4)SC2)cc1Cl,1.98% (inactive)
20,CCOC(=O)c1cnc(-n2nc(C)cc2C)nc1NC1CCCCC1,-4.22% (inactive)
21,Cc1ccc(NC(=O)c2nnn(-c3cc(C)cc(C)c3)c2N)cc1,-3.73% (inactive)
22,COc1ccccc1N1CCN(C(=O)c2cc(-c3ccc(C)cc3)on2)CC1,-0.92% (inactive)
23,CCOC(=O)c1cn(CC)c2cc(N3CCSCC3)c(F)cc2c1=O,10.1% (inactive)
24,CCOC(=O)Cc1nnc2c(Nc3ccccc3F)nc3nonc3n12,-6.59% (inactive)

row,Structure (SMILES),growth inhibition
1,CN(C)c1ccc(/C=N/n2ncc3ccccc32)cc1,-3.99% (inactive)
2,COc1nc(N(c2ccccc2)c2ccccc2)nc(-n2ccnc2)n1,12.7% (inactive)
3,Cc1nc2c(C(=O)NCCC3=CCCCC3)c[nH]n2c(=O)c1Cl,5.42% (inactive)
4,CCOc1ccc2[nH]c3c(N4CCN(c5ccccn5)CC4)ncnc3c2c1,-8.17% (inactive)
5,O=C(Nc1ccc(S(=O)(=O)N2CCCc3ccccc32)cc1)C1CCCO1 (configuration not stated),-2.99% (inactive)
6,CCC(CC)c1nnc(NC(=O)c2c(-c3ccccc3)noc2C)s1,9.3% (inactive)
7,O=C1CC(c2ccco2)CC2=C1C1c3ccccc3C(=O)N1c1ccccc1N2 (configuration not stated),-3.27% (inactive)
8,CN1C(=O)C2(OCC(COc3ccc(Cl)cc3)O2)c2ccccc21 (configuration not stated),-7.83% (inactive)
9,CCOC(=O)c1cc2sccc2n1Cc1ccc(C#N)cc1,-10.3% (inactive)
10,O=c1n(Cc2ccccc2)c2cc(Cl)cnc2n1Cc1ccccc1,6.2% (inactive)
11,C=C(C)COc1ccc(-c2n[nH]c(C)c2Oc2ccccc2OC)c(O)c1,0.02% (inactive)
12,CCn1c(Cn2nnc(-c3ccccc3)n2)nnc1SCc1ccc(Cl)c(Cl)c1,-0.33% (inactive)
13,CCCCCCOC(=O)C(C#N)c1nc2ccccc2nc1N1CCN(C)CC1 (configuration not stated),12.3% (inactive)
14,CCOC(=O)c1cn(CC)c2cc(N3CCOCC3)c(F)cc2c1=O,4.05% [at 50 µM] (inactive)
15,CC(C)(C)C(=O)Cn1c(=N)n(Cc2ccccc2)c2ccccc21,1.06% (inactive)
16,O=C(Nc1nc2n(n1)C(c1ccc(Cl)cc1)CC(c1ccc(Cl)cc1)N2)c1ccco1 (configuration not stated),13% (active)
17,Fc1ccc(-n2c(Cc3ccccc3)nnc2SCc2nc(-c3cccs3)no2)cc1,-13.2% (inactive)
18,CCOc1ccc(NS(=O)(=O)c2ccc(SC)cc2)cc1,11.9% (inactive)
19,CCOC(=O)c1ccccc1NC(=O)C(C)Oc1ccccc1 (configuration not stated),-0.25% (inactive)
20,O=C(Nc1ccc(N2CCN(C(=O)c3ccco3)CC2)c(Cl)c1)c1c(F)c(F)c(F)c(F)c1F,-3.01% (inactive)
21,CC(C)OCCCNc1ncnc2c1[nH]c1ccc(F)cc12,9.62% (inactive)
22,O=C(Nc1ccc2nc(-c3cccs3)[nH]c2c1)c1ccco1,15% (inactive)
23,COC(=O)c1c(NC(=O)Cc2cccs2)sc2c1CCCC2,2.67% (inactive)
